Screening data (PubChem)
The list is not random: actives were taken first. Their share in the collection is about 3.1%.
UBC13 polyUb: blocks human UBC13 polyubiquitin chain formation. TR-FRET. actives 0.47% (n = 330,000). P61088. inhibition, % at 20 µM; in the data active means inhibition above about 45%, passing the limit was not always enough
PREPL inhibitor: human PREPL enzyme inhibition; inhibition, % at 5.96 µM; Q4J6C6; AID 2751; recombinant PREPL, fluorescence polarization activity-based probe; actives 0.68% (n = 320,000); in the data active means inhibition above about 43%
Apaf-1 inh: blocks human Apaf-1 apoptosome activity | O14727 | reconstituted apoptosome caspase-3 activity, DEVD-Rh110 fluorescence | inhibition, % at 20 µM | actives 0.71% (n = 330,000) | AID 489030; active means inhibition of at least 40% at 20 µM
Target sequence (O14727 whole entry, looked up): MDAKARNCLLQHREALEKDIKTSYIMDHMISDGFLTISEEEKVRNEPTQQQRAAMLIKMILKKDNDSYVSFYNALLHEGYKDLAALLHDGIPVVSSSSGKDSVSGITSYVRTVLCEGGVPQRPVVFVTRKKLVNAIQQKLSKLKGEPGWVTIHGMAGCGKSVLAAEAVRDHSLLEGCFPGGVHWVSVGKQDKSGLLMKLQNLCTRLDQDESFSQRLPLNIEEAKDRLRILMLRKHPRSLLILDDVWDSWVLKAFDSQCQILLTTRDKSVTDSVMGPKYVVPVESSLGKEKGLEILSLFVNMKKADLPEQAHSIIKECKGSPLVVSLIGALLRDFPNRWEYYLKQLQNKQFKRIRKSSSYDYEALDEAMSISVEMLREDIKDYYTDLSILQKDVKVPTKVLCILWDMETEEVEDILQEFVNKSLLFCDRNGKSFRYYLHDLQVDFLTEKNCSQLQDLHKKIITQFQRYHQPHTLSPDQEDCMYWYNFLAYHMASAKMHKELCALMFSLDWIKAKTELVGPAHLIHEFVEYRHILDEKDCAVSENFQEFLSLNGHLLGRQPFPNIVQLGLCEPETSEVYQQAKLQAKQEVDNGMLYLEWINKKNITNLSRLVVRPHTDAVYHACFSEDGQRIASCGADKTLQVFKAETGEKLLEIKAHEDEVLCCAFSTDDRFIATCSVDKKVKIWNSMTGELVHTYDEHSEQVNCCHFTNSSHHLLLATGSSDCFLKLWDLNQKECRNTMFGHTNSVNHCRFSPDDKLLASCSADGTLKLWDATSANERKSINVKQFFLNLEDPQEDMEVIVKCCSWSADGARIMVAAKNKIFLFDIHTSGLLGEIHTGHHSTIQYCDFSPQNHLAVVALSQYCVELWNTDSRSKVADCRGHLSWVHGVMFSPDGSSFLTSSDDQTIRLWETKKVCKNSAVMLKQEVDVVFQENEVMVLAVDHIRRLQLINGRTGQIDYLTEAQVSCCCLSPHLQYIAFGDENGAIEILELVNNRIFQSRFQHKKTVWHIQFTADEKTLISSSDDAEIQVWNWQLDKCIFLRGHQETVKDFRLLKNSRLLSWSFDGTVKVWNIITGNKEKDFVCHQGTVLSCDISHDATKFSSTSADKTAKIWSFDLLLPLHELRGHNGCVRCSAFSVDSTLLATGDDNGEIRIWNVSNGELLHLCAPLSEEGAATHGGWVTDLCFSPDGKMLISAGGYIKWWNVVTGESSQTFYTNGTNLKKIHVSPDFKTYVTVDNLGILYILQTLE
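detection = Rh110 fluorescence intensity | test system = biochemical Apaf-1 apoptosome reconstitution | also added = cytochrome c and DEVD-Rh110 substrate | schedule = 30 min plus 50 min, RT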
MEKK3 PB1 HTS: MEKK3-MEK5 PB1 interaction, increase or decrease. AID 1529. binding response (% of control), % at 10 µM. bead-based flow cytometry, Alexa488-MEK5 binding to MEKK3; actives lie on both sides; 0 = blocked by unlabeled MEK5, 100 = vehicle. actives 1.4% (n = 290,000). Q99759;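 active means binding response more than 3 SD above or below the average of its plate-row segment, actives on both sides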;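 further: Alexa488 bead fluorescence after subtracting the streptavidin-only scavenger bead signal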
MEKK2 mut-MEK5: signal of MEK5 binding to mutant human MEKK2 PB1 domain. bead flow cytometry, Alexa488-MEK5 binding to MEKK2 mutant. percent response, % at 10 µM. actives 0.35% (n = 290,000). AID 1530; in the data active means percent response above about 24%, passing the limit was not always enough
MEKK2 WT-MEK5: raises or lowers MEK5 binding to wildtype human MEKK2 PB1 domain | Q9Y2U5 | bead flow cytometry, Alexa488-MEK5 binding to MEKK2 WT; actives lie on both sides | binding response (% of control), % at 10 µM | actives 1.1% (n = 290,000) | AID 1531; in the data active means binding response below about 67% or above about 130%
Apaf-1 inh conf2: confirmation of Apaf-1 inhibitors. reconstituted apoptosome, caspase-3 DEVD-Rh110 fluorescence. inhibition, % at 20 µM. actives 25% (n = 1,800). AID 504614. shares compounds with Apaf-1 inh;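 active means mean inhibition of at least 40% at 20 µM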
Rh110 quench: interferes with Rh110 fluorescence, flagging false Apaf-1 inhibitors. shares compounds with Apaf-1 inh. Rh110 fluorescence interference, quenched caspase reaction. activation (fluorescence interference), % at 20 µM. 1,800 tested, under 10 active;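 active means signal rise of 40% or more at 20 µM, treated as a fluorescence artifact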
Fluor interf inh: counter-screen for Apaf-1 inhibitors: fluorescence interference, dose response; shares compounds with Apaf-1 inh; fluorescence interference counterscreen, Apaf-1 assay format; IC50, µM; 460 tested, under 10 active; AID 588538; call rule not given here
Numbers stand for hits; 0 = inactive; - = no result shown.

SMILES | UBC13 polyUb | PREPL inhibitor | Apaf-1 inh | MEKK3 PB1 HTS | MEKK2 mut-MEK5 | MEKK2 WT-MEK5 | Apaf-1 inh conf2 | Rh110 quench | others
Cc1[nH]n(-c2ccccc2)c(=O)c1C(c1ccc([N+](=O)[O-])cc1)c1c(C)[nH]n(-c2ccccc2)c1=O | 0 | 0 | 78.6 | 0 | 0 | 0 | 0 | 0
COCCCn1c(N)c(C(=O)Nc2ccccc2)c2nc3ccccc3nc21 | 0 | 0 | 51.4 | 0 | 0 | 0 | 0 | 0
COc1cc2c3c(c1OC)Oc1ccc(cc1)C[C@H]1c4c(cc(OC)c(OC)c4Oc4ccc(cc4)C[C@@H]3N(C)CC2)CCN1C | 0 | 0 | 45.0 | - | - | - | 0 | 0
NCC(O)c1cc(O)c(O)cc1F (centres undefined) | 0 | 0 | 0 | - | - | - | - | -
COCCCn1c(N)c(C(=O)OC(C)COC)c2nc3ccccc3nc21 (centres undefined) | 0 | 0 | 74.3 | 0 | 0 | 0 | 0 | 0
COC(=O)C1=C(c2ccc(F)cc2OCc2ccccc2)C[C@@H]2CC[C@H]1N2C(=O)NCc1cc(C)oc1C(F)(F)F | 0 | 0 | 0 | - | - | - | - | -
c1ccc2c(c1)[nH]c1cnccc12 | 0 | 0 | 0 | 0 | 0 | 0 | - | -
CN1CCN(CC(=O)Nc2ccc([N+](=O)[O-])cc2C(=O)c2ccccc2)CC1 | 0 | 0 | 0 | 0 | 0 | 0 | - | -
CCC1=CCN(CCc2c(C)[nH]c3ccccc23)CC1 | 0 | 0 | 0 | 0 | 0 | 0 | - | -
Cc1ccc2c(c1)c(=O)c1c3n2CCN(CC2CO2)C3CC1 (centres undefined) | 0 | 0 | 0 | 0 | 0 | 0 | - | -
COCCCn1c(N)c(C(=O)Nc2sc3c(c2C(=O)OC)CCCC3)c2nc3ccccc3nc21 | 0 | 0 | 90.2 | 0 | 0 | 0 | 0 | 0
COc1ccccc1-n1c(O)c(/C=N/N2CCCCC2)c(=O)n(-c2ccccc2OC)c1=S | 0 | 0 | 0 | 0 | 0 | 0 | - | -
COCCNC(=O)c1c(NC(=O)c2ccco2)n(Cc2ccccc2)c2nc3ccccc3nc12 | 0 | 0 | 52.8 | 0 | 0 | 0 | 0 | 0
CCC(C)NC(=O)c1c(N)n(CCCOC)c2nc3ccccc3nc12 (centres undefined) | 0 | 0 | 90.9 | 0 | 0 | 0 | 59.4 | 0 | Fluor interf inh=0
CCCCc1ncc(CN2CCCC(C(=O)c3ccc(SC)cc3)C2)[nH]1 (centres undefined) | 0 | 0 | 0 | 0 | 0 | 0 | - | -
Nc1c(C(=O)OCc2ccccc2)c2nc3ccccc3nc2n1Cc1cccs1 | 0 | 0 | 86.0 | 0 | 0 | 0 | 0 | 0
O=[N+]([O-])c1ccc(N2CCCNCC2)c2ncccc12 | 0 | 0 | 44.9 | 0 | 0 | 0 | 0 | 0
O=[N+]([O-])c1ccc(NCCCN2CCOCC2)c2ncccc12 | 0 | 0 | 40.4 | 0 | 0 | 0 | 0 | 0
O=S1(=O)N(CCN2CC=C(c3c[nH]c4cc(F)ccc34)CC2)c2cccc3c2N1CCC3 | 0 | 0 | 50.8 | - | - | - | 0 | 0
CC1(c2ccccc2)NCCN2C(=O)CSC21 (centres undefined) | 0 | 0 | 0 | 0 | 0 | 0 | - | -
COC(=O)C1=C(c2ccccc2OCc2ccccc2)C[C@@H]2CC[C@H]1N2C(=O)NCCN1CCOCC1 | 0 | 0 | 0 | - | - | - | - | -
CCOP(=O)(OCC)c1cc(CC)ccc1O | 0 | 0 | 0 | 0 | 0 | 0 | - | -
